Data set [1] deals with Trypanosoma brucei brucei. Briefly: Antiparasitic activity against bloodstream trypomastigote stage of wild type Trypanosoma brucei brucei Lister 427 after 48 hrs by resazurin dye based fluorescence assay. Format: functional, organism-based. The note with it: for EC50: Lister 427, 48 h. In a few lines:
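Bloodstream trypomastigotes of T. b. brucei s427 (wild type) were tested, both with and without glycerol. EC50 values are the mean of 3 experiments ± SEM.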

For data set [2], the system named is Trypanosoma brucei brucei. Briefly: Resistance factor, ratio of EC50 for diminazene, pentamidine and melaminophenyl arsenical-resistant bloodstream trypomastigote stage of Trypanosoma brucei brucei B48 harboring TbAT1 deletions to EC50 for bloodstream trypomastigote stage of wild-type Trypanosoma brucei brucei Lister 427. Type of data set: functional.
Data set [3] deals with Trypanosoma brucei brucei. Briefly: Resistant factor, ratio of EC50 for pentamidine-resistant bloodstream trypomastigote stage of Trypanosoma brucei brucei harboring AQP1 to 3 deletions to EC50 for bloodstream trypomastigote stage of wild-type Trypanosoma brucei brucei Lister 427 in presence of glycerol. Type of data set: functional.
Data set [4] in a line: Cytotoxicity against HEK293T cells after 30 hrs by resazurin dye based fluorescence assay. Type of data set: cell-based, HEK-293T. The note with it: human. In a few lines: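 Cytotoxicity was measured on human embryonic kidney (HEK) cells and reported as CC50. Values are the mean of 3 experiments ± SEM.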
Data set [5] addresses Alternative oxidase, mitochondrial (Trypanosoma brucei brucei, UniProt Q26710). Briefly: Inhibition of recombinant Trypanosoma brucei brucei alternative oxidase using ubiquinol-1 as substrate incubated for 2 mins followed by substrate addition by spectrophotometric method. In a few lines:
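The assay measured inhibition of the ubiquinol oxidase activity of purified recombinant ∆MTS-TAO from T. b. brucei.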

Data set [6] in a line: Selectivity index, ratio of CC50 for HEK293T cells to EC50 for bloodstream trypomastigote stage of wild type Trypanosoma brucei brucei Lister 427. Type of data set: toxicity. The note with it: human; read-out: Ratio CC50/EC50. In a few lines: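 The selectivity index was calculated as CC50 in HEK cells divided by EC50 against wild-type T. b. brucei s427 bloodstream trypomastigotes.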

Data set [7] concerns Trypanosoma brucei brucei. Briefly: Antiparasitic activity against bloodstream trypomastigote stage of wild type Trypanosoma brucei brucei Lister 427 at 100 uM after 48 hrs by resazurin dye based fluorescence assay. Type of data set: functional, organism-based.
Data set [8] relates to Trypanosoma brucei brucei. Briefly: Resistant factor, ratio of EC50 for bloodstream trypomastigote stage of wild-type Trypanosoma brucei brucei Lister 427 assessed as inhibition of respiration in presence of glycerol to EC50 for bloodstream trypomastigote stage of wild-type Trypanosoma brucei brucei Lister 427 assessed as inhibition of respiration in absence of glycerol. Type of data set: functional.

The source made the active and inactive calls. The calls are words filed in the database; no cut-off is given here.

Sequence of Alternative oxidase, mitochondrial (Q26710 whole entry): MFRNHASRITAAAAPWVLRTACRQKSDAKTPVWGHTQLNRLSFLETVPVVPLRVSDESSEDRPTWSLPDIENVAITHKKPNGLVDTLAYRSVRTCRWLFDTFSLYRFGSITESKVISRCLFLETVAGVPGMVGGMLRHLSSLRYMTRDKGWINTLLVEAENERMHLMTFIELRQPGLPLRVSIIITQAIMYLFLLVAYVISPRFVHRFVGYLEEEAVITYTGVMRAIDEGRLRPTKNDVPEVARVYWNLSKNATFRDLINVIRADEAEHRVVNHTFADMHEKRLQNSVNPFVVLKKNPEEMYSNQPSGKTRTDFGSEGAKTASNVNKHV

Take `O=C(NO)c1ccccc1O` [SALICYLHYDROXAMIC ACID]: the EC50 in data set [1] came to 62.9 µM.

Regarding `COC(=O)c1ccc(OCCCCCCCCCCCCCBr)cc1F`, in data set [1], the result was inactive. Moreover, in data set [2], the “Ratio EC50” value is reported as less than 1.

For the compound `O=C(O)c1ccc(OCCCCCCCCCCCCC[P+](c2ccccc2)(c2ccccc2)c2ccccc2)cc1F.[Br-]`, the “Ratio EC50” value in data set [3] is greater than 2; in data set [2] it was less than 1. Besides, in data set [4], half-maximal cytotoxicity (CC50 at 30 h) was put at 8.35 µM. In data set [1], the 50% effective concentration (EC50) turned out to be 0.037 µM. Also, the IC50 in data set [5] was greater than 5 µM. For the same compound, the selectivity ratio in data set [6] is 225.

On to `O=Cc1ccc(OCCCCCCCCCCCCC[n+]2cccc3ccccc32)cc1O`, for which the CC50 at 30 h in data set [4] was greater than 200 µM. In data set [1], this compound displayed an EC50 of 1.75 µM. Moreover, the IC50 in data set [5] worked out at 1.23 µM. Besides, the selectivity ratio in data set [6] was greater than 114.

For `COC(=O)c1c(C)cc(OCCCCCCCCCCCCC[P+](c2ccccc2)(c2ccccc2)c2ccccc2)cc1O.[Br-]`, the “Ratio EC50” value in data set [3] is given as greater than 2; in data set [2] it was less than 1.

`COC(=O)c1ccc(OC/C(C)=C/CC/C(C)=C/COC(C)=O)cc1O` displayed a CC50 at 30 h in data set [4] of 31.8 µM. In addition, in data set [1], the midpoint of the response, the EC50, lay at 19.3 µM. In addition, the IC50 in data set [5] is greater than 5 µM. In data set [2], the “Ratio EC50” value is less than 1. Besides, in data set [6], the selectivity ratio turned out to be 1.7.

Consider `COc1cc(OCCCCCCCCCCCCCBr)cc(O)c1C=O`, for which the result in data set [7] was inactive. Moreover, the IC50 in data set [5] was 2.3 µM. Besides, the “Ratio EC50” value in data set [2] is less than 1.

As for `O=C(O)c1ccc(OCCCCCCCCCCCCC[P+](c2ccccc2)(c2ccccc2)c2ccccc2)cc1O.[Br-]`, the entries for the “Ratio EC50” value in data set [3] and in data set [2] were greater than 2 and less than 1, respectively. Further, in data set [4], half-maximal cytotoxicity (CC50 at 30 h) was put at 19.6 µM. The same compound showed an EC50 in data set [1] of 0.086 µM. Moreover, the IC50 in data set [5] is greater than 5 µM. The selectivity ratio in data set [6] was found to be 227.

As for `COC(=O)c1ccc(OCCCCCCCCCCCCCBr)cc1O`, the “Ratio EC50” value in data set [8] and in data set [2] was less than 1 each time. The compound also registered a CC50 at 30 h in data set [4] of 28.6 µM. Moreover, the EC50 in data set [1] turned out to be 8.1 µM. Further, the IC50 in data set [5] is greater than 5 µM. Also, the selectivity ratio in data set [6] was determined as 3.5.

With `COC(=O)c1ccc(OC/C(C)=C/CC/C(C)=C/CO)cc1O`, the “Ratio EC50” value in data set [2] is on record as less than 1.

For the compound `COC(=O)c1ccc(OCCCCCCCCCCCCCBr)cc1C`, the outcome in data set [1] was inactive. Besides, in data set [2], the “Ratio EC50” value was less than 1.

Regarding `N=C(N)c1ccc(OCCCCCOc2ccc(C(=N)N)cc2)cc1` [PENTAMIDINE], the EC50 in data set [1] came to 0.0042 µM.

Compound `COC(=O)c1cc(OCCCCCCCCCCCCC[P+](c2ccccc2)(c2ccccc2)c2ccccc2)ccc1O.[Br-]` gave a CC50 at 30 h in data set [4] of 0.64 µM. Besides, the EC50 in data set [1] came to 0.028 µM. Also, the IC50 in data set [5] came to 0.012 µM. Also, the “Ratio EC50” value in data set [2] is on record as less than 1.

Take `COC(=O)c1ccc(OC/C(C)=C/CC/C(C)=C/CO)cc1C`: the result in data set [7] was inactive. The CC50 at 30 h in data set [4] was greater than 100 µM. The IC50 in data set [5] was 1.69 µM. Also, the “Ratio EC50” value in data set [2] was less than 1.

As to `COC(=O)c1ccc(OC/C(C)=C/CC/C(C)=C/CO)cc1F`, the outcome in data set [7] was inactive. Further, the cytotoxic concentration (CC50) at 30 h in data set [4] was greater than 100 µM. Besides, the IC50 in data set [5] is greater than 5 µM. The “Ratio EC50” value in data set [2] is on record as less than 1.

On to `CC(=O)OC/C=C(\C)CC/C=C(\C)COC(=O)c1ccc(O)cc1O`, for which the “Ratio EC50” value in data set [8] and in data set [2] was less than 1 each time. Moreover, the CC50 at 30 h in data set [4] was greater than 20 µM. The IC50 in data set [5] is 0.0091 µM.

For `O=Cc1ccc(OCCCCCCCCCCCCCBr)cc1O`, in data set [1], it took 17.6 µM to reach a half-maximal effect (EC50). Moreover, the IC50 in data set [5] stood at 0.073 µM.

For the compound `CC(=O)OC/C=C(\C)CC/C=C(\C)COC(=O)c1ccc(OC/C(C)=C/CC/C(C)=C/COC(C)=O)cc1O`, in data set [5], the IC50 is greater than 5 µM. For the same compound, the “Ratio EC50” value in data set [2] was less than 1.

In data set [1], `COC(=O)c1ccc(OCCCCCCCCCCCCC[P+](c2ccccc2)(c2ccccc2)c2ccccc2)cc1O.[Br-]` came in with an EC50 of 0.018 µM. For the same compound, the IC50 in data set [5] worked out at 0.015 µM. Besides, the “Ratio EC50” value in data set [2] is given as less than 1.

In the case of `COC(=O)c1ccc(OC/C(C)=C/CC/C(C)=C/COC(C)=O)cc1F`, the “Ratio EC50” value in data set [2] is less than 1.

Turning to `O=C(O)c1ccc(OCCCCCCCCCC[P+](c2ccccc2)(c2ccccc2)c2ccccc2)cc1O.[Br-]`, the “Ratio EC50” value in data set [8] and in data set [2] was less than 1 each time. The CC50 at 30 h in data set [4] was found to be 8.2 µM. Besides, the EC50 in data set [1] came out at 0.73 µM. Moreover, the IC50 in data set [5] was greater than 5 µM. Moreover, the selectivity ratio in data set [6] was 11.

In data set [4], `COC(=O)c1ccc(OCCCCCCCCCCCCC[n+]2cccc3ccccc32)cc1C.[Br-]` yielded a CC50 at 30 h of 0.3 µM. The compound further gave an EC50 in data set [1] of 0.16 µM. Also, the IC50 in data set [5] was greater than 5 µM. For the same compound, in data set [2], the “Ratio EC50” value is on record as less than 1. In addition, the selectivity ratio in data set [6] was found to be 1.9.

As for `CCOC(=O)c1ccc(OC/C(C)=C/CC/C(C)=C/CO)cc1O`, the IC50 in data set [5] is greater than 5 µM. The “Ratio EC50” value in data set [2] is less than 1.

In the case of `CCOC(=O)c1c(C)cc(OC/C(C)=C/CC/C(C)=C/CC/C(C)=C/COC(C)=O)cc1O`, the CC50 at 30 h in data set [4] was found to be 20.8 µM. A half-maximal response in data set [1] (EC50) required 6.6 µM. Moreover, the IC50 in data set [5] was greater than 5 µM. For the same compound, in data set [2], the “Ratio EC50” value is recorded as less than 1. Also, the selectivity ratio in data set [6] was 3.1.

As for `Cc1cc(OCCCCCCCCCCCCC[P+](c2ccccc2)(c2ccccc2)c2ccccc2)ccc1C(=O)O.[Br-]`, the “Ratio EC50” value in data set [8] and in data set [2] was less than 1 each time. Besides, it took 4.24 µM to reach half-maximal cytotoxicity in data set [4] (CC50 at 30 h). Also, the EC50 in data set [1] came to 0.19 µM. For the same compound, the IC50 in data set [5] was greater than 5 µM. Further, the selectivity ratio in data set [6] was 22.

`COC(=O)c1ccc(OC/C(C)=C/CC/C(C)=C/COC(C)=O)cc1C` displayed a CC50 at 30 h in data set [4] of 45.1 µM. The EC50 in data set [1] turned out to be 17 µM. For the same compound, in data set [5], the IC50 is greater than 5 µM. The “Ratio EC50” value in data set [2] was less than 1. The selectivity ratio in data set [6] turned out to be 2.7.

In turn, `Cc1cc(OCCCCCCCCCCCCC[n+]2cccc3ccccc32)ccc1C(=O)O.[Br-]` had a CC50 at 30 h in data set [4] of 24.4 µM. For the same compound, the EC50 in data set [1] worked out at 10.6 µM. The IC50 in data set [5] was greater than 5 µM. In addition, the “Ratio EC50” value in data set [2] was less than 1. Further, in data set [6], the selectivity ratio came out at 2.3.

Take `COC(=O)c1ccc(OCCCCCCCCCCCCC[n+]2cccc3ccccc32)cc1F.[Br-]`: the “Ratio EC50” value in data set [8] and in data set [2] was less than 1 throughout. Moreover, it took 3.36 µM to reach half-maximal cytotoxicity in data set [4] (CC50 at 30 h). Further, it took 2.4 µM to reach a half-maximal effect in data set [1] (EC50). In addition, the IC50 in data set [5] was greater than 5 µM. Besides, the selectivity ratio in data set [6] was 1.4.

Turning to `CCOC(=O)c1c(C)cc(OCCCCCCCCCCCCCBr)cc1O`, the “Ratio EC50” value in data set [8] and in data set [2] was less than 1 each time. The CC50 at 30 h in data set [4] worked out at 29.6 µM. Further, in data set [1], a half-maximal effect (EC50) was put at 8.9 µM. The IC50 in data set [5] was greater than 5 µM. In data set [6], the selectivity ratio was found to be 3.3.

In data set [4], `CCOC(=O)c1c(C)cc(OCCCCCCCCCCCCC[n+]2cccc3ccccc32)cc1O.[Br-]` returned a 50% cytotoxic concentration (CC50) at 30 h of 0.61 µM. The compound also gave an EC50 in data set [1] of 0.29 µM. Moreover, the IC50 in data set [5] was greater than 5 µM. Besides, the “Ratio EC50” value in data set [2] was less than 1. Also, the selectivity ratio in data set [6] amounted to 2.1.

Consider `COC(=O)c1ccc(OCCCCCCCCCC[P+](c2ccccc2)(c2ccccc2)c2ccccc2)cc1O.[Br-]`, for which the CC50 at 30 h in data set [4] came out at 0.44 µM. This compound came in with an EC50 in data set [1] of 0.002 µM. For the same compound, the IC50 in data set [5] is greater than 5 µM. In addition, the “Ratio EC50” value in data set [2] is listed as less than 1. The selectivity ratio in data set [6] was 184.

Values taken from ChEMBL document CHEMBL4196235, “SAR of 4-Alkoxybenzoic Acid Inhibitors of the Trypanosome Alternative Oxidase” (ACS Med Chem Lett, 2018).
